The results in this text go back to article PMC11327602 (Heliyon, 2024).

Assay [1] is described as follows: DPPH free radical scavenging activity. As to conditions: for IC50: read-out: DPPH scavenging IC50. (In general: Loss of DPPH colour is used to gauge radical scavenging.)
The nature of the next assay: ABTS method. As to conditions: for IC50: read-out: ABTS scavenging IC50.
The next assay concerns the target jack bean urease (Canavalia ensiformis, UniProt P07374). The experiment in a line: Urease inhibition assay. The settings on record: for IC50: Enzyme (SEM ±) J.B Urease, IC50, mean ± SEM, 3 experiments. The assay is classed as biochemical.
In a further assay the target is α-Glucosidase (Saccharomyces cerevisiae, UniProt P53341). In words: α-Glucosidase inhibition assay. The assay is classed as biochemical. In a few lines:
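Test compound (200–800 μg/mL) pre-incubated 5 min at 37 °C with 2 % w/v starch (sucrose) solution in 0.2 M Tris buffer, pH 8.0. 5 mM p-nitrophenyl-α-D-glucopyranoside added intermittently, then α-glucosidase (1 U/mL), 40 min at 35 °C. Stopped with […]; absorbance read at 405 nm. % inhibition = (control − sample)/control × 100; samples above 50 % taken to IC50.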

Assay [2] in a line: Superoxide anion scavenging assay. The settings on record: for IC50: read-out: superoxide anion scavenging IC50.
The target of assay [3] is Bacillus Pasteurii urease (Sporosarcina pasteurii, UniProt P41020). In words: Urease inhibition assay. The assay is classed as biochemical. As to conditions: Enzyme (SEM ±) B.P Urease, IC50, mean ± SEM, 3 experiments.
Chain of Bacillus Pasteurii urease (P41020 whole entry): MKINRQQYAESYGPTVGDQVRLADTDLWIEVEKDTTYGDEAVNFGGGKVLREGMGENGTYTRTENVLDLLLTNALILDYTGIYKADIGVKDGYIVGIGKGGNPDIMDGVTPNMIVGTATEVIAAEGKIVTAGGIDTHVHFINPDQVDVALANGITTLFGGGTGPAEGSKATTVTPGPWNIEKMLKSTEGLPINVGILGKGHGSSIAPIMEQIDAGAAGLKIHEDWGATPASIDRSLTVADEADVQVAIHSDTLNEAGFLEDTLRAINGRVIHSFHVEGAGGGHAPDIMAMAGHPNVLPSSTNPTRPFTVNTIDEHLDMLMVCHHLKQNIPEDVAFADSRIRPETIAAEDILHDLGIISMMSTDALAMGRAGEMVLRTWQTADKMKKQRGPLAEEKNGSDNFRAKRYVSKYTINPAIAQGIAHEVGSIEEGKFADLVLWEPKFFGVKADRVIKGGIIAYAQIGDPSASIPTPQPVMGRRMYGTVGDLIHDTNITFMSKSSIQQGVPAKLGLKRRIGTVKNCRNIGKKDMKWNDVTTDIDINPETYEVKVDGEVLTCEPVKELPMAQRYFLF
Chain of Bacillus Pasteurii urease (P41021 whole entry partner): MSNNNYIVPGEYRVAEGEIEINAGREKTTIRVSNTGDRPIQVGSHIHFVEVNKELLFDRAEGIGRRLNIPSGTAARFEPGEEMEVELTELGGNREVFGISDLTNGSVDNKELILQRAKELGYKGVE
Chain of Bacillus Pasteurii urease (P41022 whole entry partner): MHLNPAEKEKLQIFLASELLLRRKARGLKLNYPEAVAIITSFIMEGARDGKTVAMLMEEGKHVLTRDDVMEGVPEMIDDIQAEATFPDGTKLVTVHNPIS

Where “and” joins values, the source holds several entries; their conditions need not be identical. Equal values may be shown once.

Chain of α-Glucosidase (P53341 whole entry): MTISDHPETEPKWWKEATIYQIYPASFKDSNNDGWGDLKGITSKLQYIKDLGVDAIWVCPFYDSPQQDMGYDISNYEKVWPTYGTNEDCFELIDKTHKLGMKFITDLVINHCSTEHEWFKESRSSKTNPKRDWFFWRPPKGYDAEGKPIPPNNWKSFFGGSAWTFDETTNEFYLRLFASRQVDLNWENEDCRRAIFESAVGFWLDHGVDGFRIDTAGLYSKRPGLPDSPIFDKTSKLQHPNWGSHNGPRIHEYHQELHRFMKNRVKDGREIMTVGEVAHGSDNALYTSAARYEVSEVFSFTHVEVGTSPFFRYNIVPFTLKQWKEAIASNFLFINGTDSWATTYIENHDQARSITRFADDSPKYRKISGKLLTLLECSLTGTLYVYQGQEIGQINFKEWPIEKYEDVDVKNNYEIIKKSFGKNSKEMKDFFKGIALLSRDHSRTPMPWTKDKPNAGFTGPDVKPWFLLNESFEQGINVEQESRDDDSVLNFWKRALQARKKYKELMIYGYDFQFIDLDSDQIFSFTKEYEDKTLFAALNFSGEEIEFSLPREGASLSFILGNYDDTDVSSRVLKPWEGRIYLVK
Chain of jack bean urease (P07374 whole entry, looked up): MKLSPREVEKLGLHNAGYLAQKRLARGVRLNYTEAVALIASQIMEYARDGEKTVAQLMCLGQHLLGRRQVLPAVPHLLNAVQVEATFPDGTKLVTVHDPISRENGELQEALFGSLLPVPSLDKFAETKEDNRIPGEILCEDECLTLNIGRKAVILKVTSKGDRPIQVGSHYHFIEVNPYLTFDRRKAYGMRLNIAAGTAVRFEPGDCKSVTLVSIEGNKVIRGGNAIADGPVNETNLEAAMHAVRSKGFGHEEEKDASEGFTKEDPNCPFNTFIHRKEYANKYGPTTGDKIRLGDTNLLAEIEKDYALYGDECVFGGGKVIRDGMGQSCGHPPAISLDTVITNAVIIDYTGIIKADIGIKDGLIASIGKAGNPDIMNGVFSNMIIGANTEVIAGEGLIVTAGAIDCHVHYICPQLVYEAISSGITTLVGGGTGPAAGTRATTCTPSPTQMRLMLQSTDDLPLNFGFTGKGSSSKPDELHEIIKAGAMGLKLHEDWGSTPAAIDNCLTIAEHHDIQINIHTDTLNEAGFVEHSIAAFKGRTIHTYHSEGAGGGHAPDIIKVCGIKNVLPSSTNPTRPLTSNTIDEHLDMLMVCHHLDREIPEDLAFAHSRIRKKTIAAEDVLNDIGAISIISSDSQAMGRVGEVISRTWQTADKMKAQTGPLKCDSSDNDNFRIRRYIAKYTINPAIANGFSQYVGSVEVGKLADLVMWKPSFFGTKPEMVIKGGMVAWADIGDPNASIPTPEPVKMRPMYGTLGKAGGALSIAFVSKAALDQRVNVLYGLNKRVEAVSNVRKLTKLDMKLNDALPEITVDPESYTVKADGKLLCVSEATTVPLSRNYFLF

The IC50 is the concentration at which inhibition is half-maximal. On to `C=CCN(c1nccs1)S(=O)(=O)c1ccc([N+](=O)[O-])cc1` [Compound 32, N-Allyl-4-nitro-N-(thiazol-2-yl)benzenesulfonamide], for which the “DPPH % Scavenging” value in assay [1] (25 μM) worked out at 39.2 ± 0.2%; in assay [1] (50 μM), 53.5 ± 0.3%; in assay [1] (75 μM), 64.4 ± 0.01%; in assay [1] (100 μM) it was 88.2 ± 0.2%. The IC50 in assay [1] was found to be 46.2 ± 0.01 µM; in “ABTS method”, 31.01 ± 0.09 µM; against jack bean urease, 52.1 ± 1.12 µM; in assay [2], 49 ± 0.12 µM; in assay [3] it was 57.89 ± 0.18 µM. For the same molecule, the “ABTS % Scavenging” value is on record as 12.02 ± 0.03% in “ABTS method” (10 μM); 25.03 ± 0.01% in “ABTS method” (20 μM); 49.01 ± 0.09% in “ABTS method” (30 μM); 75.03 ± 0.02% in “ABTS method” (40 μM); 94.06 ± 0.21% in the assay “ABTS method” (50 μM). The “Types of inhibition (urease)” value on jack bean urease is listed as “Non-competitive”. The “inhibition against both enzymes (J.B. and B.P urease), in words” value against jack bean urease is listed as “weak inhibition”. Besides, the “Type of Inhibition (α-glucosidase and α-amylase)” value (from here on “Type of Inhibition”) at α-Glucosidase was “Non-competitive”. The “superoxide anion % scavenging” value in assay [2] (25 μM) was 15 ± 0.05%; in assay [2] (50 μM), 32 ± 0.02%; in assay [2] (75 μM) it was 67 ± 0.11%; in assay [2] (100 μM), 97 ± 0.51%.
As for `Cc1ccc(S(=O)(=O)N(C)c2nccs2)cc1` [Compound 33, N,4-Dimethyl-N-(thiazol-2-yl)benzenesulfonamide], the “DPPH % Scavenging” value was determined as 30.2 ± 0.2% in assay [1] (25 μM), 37.4 ± 0.1% in assay [1] (50 μM), 65.6 ± 0.01% in assay [1] (75 μM) and 88.3 ± 0.2% in assay [1] (100 μM). In addition, the IC50 in assay [1] was ~34.4 µM and 34.4 µM; in “ABTS method”, about 35.1 µM; against jack bean urease it was 22.1 ± 0.29 µM; in assay [2] it was 38 ± 0.55 µM; in assay [3], 25.09 ± 0.14 µM. Further, the “ABTS % Scavenging” value in “ABTS method” (10 μM) turned out to be 29.02 ± 0.08%; in the assay “ABTS method” (20 μM), 41.07 ± 0.03%; in the assay “ABTS method” (30 μM), 49.08 ± 0.01%; in “ABTS method” (40 μM) it was 72.02 ± 0.07%. On jack bean urease, the “Types of inhibition (urease)” value is “Non-competitive”. Moreover, the “Type of Inhibition” value at α-Glucosidase is reported as “Competitive”. Further, the “inhibition against both enzymes (α-glucosidase and α-amylase), in words” value at α-Glucosidase is on record as “weak inhibition”. Besides, the “superoxide anion % scavenging” value in assay [2] (25 μM) stood at 20 ± 0.01%; in assay [2] (50 μM), 51 ± 0.03%; in assay [2] (75 μM) it was 60 ± 0.15%; in assay [2] (100 μM) it was 99 ± 0.18%.
Take `COc1ccc(S(=O)(=O)N(C)c2nccs2)cc1` [Compound 34, 4-Methoxy-N-methyl-N-(thiazol-2-yl)benzenesulfonamide]: the “DPPH % Scavenging” value turned out to be 29.2 ± 0.01% in assay [1] (25 μM), 69.6 ± 0.2% in assay [1] (50 μM), 78.4 ± 0.2% in assay [1] (75 μM) and 94.8 ± 0.03% in assay [1] (100 μM). The half-maximal inhibitory concentration (IC50) in assay [1] is 45.5 ± 0.05 µM; in the assay “ABTS method” it was 47.1 µM; against jack bean urease it was 16 ± 0.21 µM; in assay [2], 52.1 ± 0.01 µM; in assay [3] it was 18.7 µM. In addition, the “ABTS % Scavenging” value in “ABTS method” (10 μM) stood at 27.2 ± 0.01%; in the assay “ABTS method” (20 μM) it was 35.6 ± 0.2%; in the assay “ABTS method” (30 μM) it was 46.4 ± 0.2%; in the assay “ABTS method” (40 μM), 69.8 ± 0.03%; in “ABTS method” (50 μM), 80.1 ± 0.08%. In addition, at jack bean urease, the “Types of inhibition (urease)” value was “Competitive”. For the same molecule, the “Type of Inhibition” value on α-Glucosidase was “Non-competitive”. The “inhibition against both enzymes (α-glucosidase and α-amylase), in words” value against α-Glucosidase was “weak inhibition”. Moreover, the “superoxide anion % scavenging” value in assay [2] (25 μM) stood at 18.2 ± 0.01%; in assay [2] (50 μM), 39.6 ± 0.2%; in assay [2] (75 μM), 69.4 ± 0.2%; in assay [2] (100 μM) it was 89.8 ± 0.03%.
As to `CN(c1nccs1)S(=O)(=O)c1ccc(Br)cc1` [Compound 35, 4-Bromo-N-methyl-N-(thiazol-2-yl)benzenesulfonamide], the “DPPH % Scavenging” value in assay [1] (25 μM) is given as 28.1 ± 0.04%; in assay [1] (50 μM), 34.4 ± 0.8%; in assay [1] (75 μM) it was 61.5 ± 0.03%; in assay [1] (100 μM), 89.1 ± 0.6%. The concentration for half-maximal inhibition (IC50) in assay [1] is 53.1 ± 0.11 µM; in “ABTS method”, 38.01 ± 0.13 µM; on jack bean urease, 18.7 µM; in assay [2] it was ~38 µM and 38 µM; in assay [3], 20.21 ± 0.19 µM. Besides, the “ABTS % Scavenging” value was 33.02 ± 0.08% in “ABTS method” (10 μM); 31.05 ± 0.01% in “ABTS method” (20 μM); 43.01 ± 0.03% in “ABTS method” (30 μM); 62.2 ± 0.09% in “ABTS method” (40 μM); 105.13 ± 0.11% in the assay “ABTS method” (50 μM). In addition, at jack bean urease, the “Types of inhibition (urease)” value is on record as “Competitive”. Also, the “Type of Inhibition” value on α-Glucosidase was “Competitive”. Besides, the “inhibition against both enzymes (α-glucosidase and α-amylase), in words” value against α-Glucosidase is listed as “weak inhibition”. Also, the “superoxide anion % scavenging” value in assay [2] (25 μM) is listed as 27 ± 0.12%; in assay [2] (50 μM), 53 ± 0.05%; in assay [2] (75 μM), 64 ± 0.04%; in assay [2] (100 μM), 89 ± 0.28%.
Regarding `CN(c1nccs1)S(=O)(=O)c1ccccc1` [Compound 36, N-Methyl-N-(thiazol-2-yl)benzenesulfonamide], the “DPPH % Scavenging” value in assay [1] (25 μM) worked out at 25.3 ± 0.07%; in assay [1] (50 μM), 65.5 ± 0.12%; in assay [1] (75 μM), 88.3 ± 0.11%; in assay [1] (100 μM), 93.8 ± 0.09%. The IC50 is ~49.3 µM and 49.3 µM in assay [1]; 45.07 ± 0.09 µM in the assay “ABTS method”; 14.06 ± 0.03 µM against jack bean urease; 57.1 ± 0.09 µM in assay [2]; 17.06 ± 0.03 µM in assay [3]. The “ABTS % Scavenging” value in “ABTS method” (10 μM) is on record as 23.2 ± 0.11%; in “ABTS method” (20 μM), 37.5 ± 0.2%; in “ABTS method” (30 μM), 48.3 ± 0.21%; in the assay “ABTS method” (40 μM), 65.5 ± 0.01%; in the assay “ABTS method” (50 μM), 87.5 ± 0.05%. Besides, the “Types of inhibition (urease)” value on jack bean urease was “Competitive”. Further, the “Type of Inhibition” value at α-Glucosidase was “Non-competitive”. Moreover, the “inhibition against both enzymes (α-glucosidase and α-amylase), in words” value against α-Glucosidase is recorded as “weak inhibition”. The “superoxide anion % scavenging” value in assay [2] (25 μM) was determined as 20.6 ± 0.11%; in assay [2] (50 μM), 43.6 ± 0.12%; in assay [2] (75 μM), 65.1 ± 0.5%; in assay [2] (100 μM) it was 87.5 ± 0.08%.
Consider `CN(c1nccs1)S(=O)(=O)c1ccc(Cl)cc1` [Compound 37, 4-Chloro-N-methyl-N-(thiazol-2-yl)benzenesulfonamide], for which the “DPPH % Scavenging” value in assay [1] (25 μM) is 19 ± 0.17%; in assay [1] (50 μM), 42.4 ± 0.8%; in assay [1] (75 μM), 66.8 ± 0.15%; in assay [1] (100 μM), 99.1 ± 0.21%. Moreover, the IC50 in assay [1] was 57.1 ± 0.11 µM; in “ABTS method”, 34.11 ± 0.16 µM; against jack bean urease it was 21.02 ± 0.21 µM; in assay [2], 54 ± 0.15 µM; in assay [3] it was 25.4 ± 0.31 µM. Also, the “ABTS % Scavenging” value is 30.22 ± 0.22% in the assay “ABTS method” (10 μM); 41.25 ± 0.11% in the assay “ABTS method” (20 μM); 48.01 ± 0.12% in the assay “ABTS method” (30 μM); 65.5 ± 0.07% in the assay “ABTS method” (40 μM); 99.03 ± 0.15% in “ABTS method” (50 μM). Also, the “Types of inhibition (urease)” value at jack bean urease is listed as “Competitive”. Also, the “Type of Inhibition” value at α-Glucosidase is listed as “Non-competitive”. Also, at α-Glucosidase, the “inhibition against both enzymes (α-glucosidase and α-amylase), in words” value is recorded as “weak inhibition”. The “superoxide anion % scavenging” value is on record as 37 ± 0.21% in assay [2] (25 μM), 43 ± 0.6% in assay [2] (50 μM), 67 ± 0.03% in assay [2] (75 μM) and 99 ± 0.15% in assay [2] (100 μM).
Take `CN(c1nccs1)S(=O)(=O)c1ccc(F)cc1` [Compound 38, 4-Fluoro-N-methyl-N-(thiazol-2-yl)benzenesulfonamide]: the “DPPH % Scavenging” value was 21.3 ± 0.11% in assay [1] (25 μM), 67.3 ± 0.2% in assay [1] (50 μM), 89.3 ± 0.05% in assay [1] (75 μM) and 95.01 ± 0.9% in assay [1] (100 μM). Further, the IC50 is 69.5 ± 0.1 µM in assay [1]; 49.03 ± 0.15 µM in “ABTS method”; 24.31 ± 0.18 µM at jack bean urease; 67.6 ± 0.93 µM in assay [2]; 27.15 ± 0.14 µM in assay [3]. In addition, the “ABTS % Scavenging” value in “ABTS method” (10 μM) amounted to 13.2 ± 0.91%; in “ABTS method” (20 μM), 35.3 ± 0.42%; in the assay “ABTS method” (30 μM) it was 41.2 ± 0.71%; in the assay “ABTS method” (40 μM), 48.13 ± 0.11%; in the assay “ABTS method” (50 μM), 79.3 ± 0.44%. Besides, on jack bean urease, the “Types of inhibition (urease)” value is “Competitive”. Further, the “Type of Inhibition” value at α-Glucosidase is “Non-competitive”. The “superoxide anion % scavenging” value is 31.5 ± 0.11% in assay [2] (25 μM), 45.01 ± 0.5% in assay [2] (50 μM), 55.7 ± 0.5% in assay [2] (75 μM) and 92.5 ± 0.03% in assay [2] (100 μM).
